These results are taken from ChEMBL document CHEMBL2021778, “Neurosteroid analogues. 17. Inverted binding orientations of androsterone enantiomers at the steroid potentiation site on γ-aminobutyric acid type A receptors” (J Med Chem, 2012).

The term IC50 denotes the concentration at which inhibition is half-maximal. In general, EC50 refers to the concentration at which the effect is half-maximal. A word on the inhibition: it is the drop in the measured response relative to a control, in per cent.

Data set [1] is described as follows: Displacement of [35S]TBPS from GABAA receptor picrotoxin binding site in rat brain membranes. Format: cell membranes. (In general: Loss of bound radioactivity is the signal in a displacement assay; it reports binding, not function.)
Data set [2] concerns Oocyte. In words: Modulation of rat alpha1beta2gamma2L GABAA receptor expressed in Xenopus laevis oocytes assessed as potentiation of GABA-induced chloride currents at 0.1 uM by electrophysiology assay relative to control. Format: cell-based.
Data set [3] deals with Oocyte. In words: Modulation of rat alpha1beta2gamma2L GABAA receptor expressed in Xenopus laevis oocytes assessed as potentiation of GABA-induced chloride currents at 1 uM by electrophysiology assay relative to control. Format: cell-based.
The subject of data set [4] is Oocyte. In words: Modulation of rat alpha1beta2gamma2L GABAA receptor expressed in Xenopus laevis oocytes assessed as potentiation of GABA-induced chloride currents at 10 uM by electrophysiology assay relative to control. Format: cell-based.
For data set [5], the system named is Oocyte. In words: Modulation of rat alpha1beta2gamma2L GABAA receptor expressed in Xenopus laevis oocytes assessed as […] at 10 uM by electrophysiology assay relative to GABA. Format: cell-based. The procedure, abridged: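 Rat α1β2γ2L receptors in Xenopus oocytes, two-electrode voltage clamp at −70 mV. Current gated directly by 10 μM compound without GABA, expressed as the ratio to the current from 2 μM GABA. At least four oocytes. Mean ± SEM.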

The test system of data set [6] is Xenopus laevis. In words: Anesthetic effect on Xenopus laevis tadpole assessed as loss of righting reflex. Format: functional, organism-based. In short, it runs like this: (§1)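 Xenopus laevis tadpoles, N = 10 or more per concentration, at five or more concentrations from 0.01 μM to 30 μM. Loss of righting reflex (LRR) and loss of swimming reflex (LSR) were scored. EC50 and nHill were taken from concentration–response curves. Recovery was checked after an overnight period. Mean ± SEM.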

Data set [7] has as its system Xenopus laevis. In words: Anesthetic effect on Xenopus laevis tadpole assessed as loss of swimming reflex. Format: functional, organism-based. The procedure, abridged:
as §1

Data set [8] relates to Oocyte. In words: Modulation of rat alpha1beta2gamma2L GABAA receptor expressed in Xenopus laevis oocytes assessed as potentiation of GABA-induced chloride currents at 0.5 uM by electrophysiology assay relative to control. Format: cell-based.
Data set [9] deals with Oocyte. In words: Modulation of GABAA receptor alpha1(Q241L)beta2gamma2L mutant expressed in Xenopus laevis oocytes assessed as potentiation of GABA-induced chloride currents at 0.5 uM by electrophysiology assay. Format: cell-based. In short, it runs like this:
(§2)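 Oocytes were coinjected with α1(Q241L) cRNA plus wild-type β2 and γ2L cRNA. Recording was by two-electrode voltage clamp at −70 mV, 2–5 days after injection. Responses to a sequence of compound applications were normalised, 4 oocytes per receptor type.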

For data set [10], the species on record is Rattus norvegicus. In words: Displacement of [35S]TBPS from GABAA receptor picrotoxin binding site in rat brain membranes at 10 uM. Format: cell membranes.
For data set [11], the system named is Xenopus laevis. In words: Anesthetic effect on Xenopus laevis tadpole assessed as loss of swimming reflex at 10 uM. Format: functional, organism-based. The procedure, abridged: (§3)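 Tadpoles, 10 per group, exposed at 10 μM. Each animal was scored for swimming reflex, and for death without overnight recovery from loss of swimming reflex. Results are given as the number of animals out of 10.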

The test system of data set [12] is Oocyte. In words: Modulation of GABAA receptor alpha1(Q241L)beta2gamma2L mutant expressed in Xenopus laevis oocytes assessed as potentiation of GABA-induced chloride currents at 1 uM by electrophysiology assay. Format: cell-based. In short, it runs like this: as §2
The species named for data set [13] is Xenopus laevis. In words: Toxicity in Xenopus laevis tadpole assessed as mortality at 10 uM. Format: organism-based. The conditions noted are these: in vivo. In short, it runs like this:
as §3

Molecules are shown by their SMILES. Active and inactive are the calls of the source. The rule behind the calls is not given here.

Compound `C[C@@]12CC[C@H](O)C[C@H]1CC[C@@H]1[C@@H]2[C@H](OCc2ccccc2)C[C@]2(C)[C@H]1CC[C@]21CO1` returned a half-maximal inhibitory concentration (IC50) in [1] of 2050 nM. Further, the Ratio in data set [2] turned out to be 1.01; in data set [3], 1.3; in data set [4], 3.21; in data set [5] it was 0.05. The figures for the EC50 in data set [6] and in data set [7] were 2640 nM and 2740 nM, respectively.
The compound `C[C@]12CC[C@@H](O)C[C@@H]1CC[C@@H]1[C@@H]2[C@@H](OCc2ccccc2)C[C@@]2(C)[C@H]1CC[C@@]21CO1` displayed an IC50 in data set [1] of 15 nM. The Ratio in data set [2] is 2.99; in data set [3], 21.2; in [4], 31.1; in data set [5], 0.42. Besides, the outcome in data set [8] and in data set [9] was inactive. Moreover, the EC50 in data set [6] is 70 nM; in [7], 270 nM.
In data set [1], `C[C@]12CC[C@@H](O)C[C@@H]1C[C@H](OCc1ccccc1)[C@@H]1[C@@H]2CC[C@]2(C)C(=O)CC[C@@H]12` returned an IC50 of over 10000 nM. For the same compound, the inhibition in data set [10] was determined as 35%. Besides, the Ratio amounted to 0.97 in data set [2], 0.9 in data set [3], 0.76 in data set [4] and 0 in data set [5]. In addition, in [6], the 50% effective concentration (EC50) was over 10000 nM. Further, the result in data set [11] was inactive.
In turn, `C[C@]12CC[C@@H](O)C[C@@H]1CC[C@@H]1[C@@H]2[C@@H](OCc2ccccc2)C[C@]2(C)C(=O)CC[C@@H]12` came in with an IC50 in [1] of 285 nM. The Ratio in data set [2] amounted to 1.08; in data set [3], 2.96; in data set [4], 24.4; in [5] it was 0.2. Besides, the outcome in data set [12] was inactive. Further, the concentration for a half-maximal effect (EC50) in [6] worked out at 200 nM; in data set [7], 870 nM. The Activity entry in data set [13] is listed as “Toxic”.
As for `C[C@@]12CCC3C(CC[C@@H]4C[C@@H](O)CC[C@@]34C)C1CCC2=O` (single isomer, unassigned), the IC50 in data set [1] stood at 311 nM. Besides, the Ratio in data set [2] came to 1.27; in data set [3] it was 3.66; in data set [4], 18.9; in data set [5], 0.03.
`C[C@@]12CC[C@H](O)C[C@H]1C[C@@H](OCc1ccccc1)[C@@H]1[C@@H]2CC[C@]2(C)[C@H]1CC[C@]21CO1` yielded an IC50 in [1] of 52 nM. The Ratio stood at 3.47 in data set [2], 20.3 in data set [3], 32.4 in data set [4] and 0.22 in data set [5]. For the same compound, the result in data set [8] and in data set [9] was inactive. In addition, the results for the EC50 in [6] and in [7] were 310 nM and 550 nM, respectively.
On to `C[C@]12CC[C@@H](O)C[C@@H]1C[C@H](OCc1ccccc1)[C@@H]1[C@@H]2CC[C@@]2(C)[C@H]1CC[C@@]21CO1`, for which the IC50 in [1] came to 6750 nM. In addition, the Ratio in [2] turned out to be 0.83; in data set [3], 0.88; in [4], 0.77; in [5] it was 0.09. Also, the EC50 in [6] is 3220 nM; in data set [7], 7940 nM.
The compound `C[C@@]12CC[C@H](O)C[C@H]1CC[C@@H]1[C@@H]2[C@H](OCc2ccccc2)C[C@@]2(C)C(=O)CC[C@@H]12` yielded an IC50 in data set [1] of over 10000 nM. For the same compound, the Ratio stood at 0.89 in [2], 0.85 in data set [3], 0.6 in [4] and 0 in [5]. Also, the EC50 in data set [6] was 1960 nM; in [7], 3450 nM. Also, the Activity entry in [13] is reported as “Toxic”.
The compound `C[C@@]12CC[C@H](O)C[C@H]1C[C@@H](OCc1ccccc1)[C@@H]1[C@@H]2CC[C@@]2(C)C(=O)CC[C@@H]12` yielded a 50% inhibitory concentration (IC50) in [1] of 168 nM. Besides, the Ratio in [2] amounted to 1.25; in data set [3] it was 5.74; in data set [4] it was 25.2; in [5], 0.11. For the same compound, in data set [12], the result was inactive. Also, the EC50 worked out at 1210 nM in data set [6] and 2930 nM in [7].
Compound `C[C@]12CC[C@@H](O)C[C@@H]1CC[C@@H]1[C@@H]2CC[C@@]2(C)[C@H]1CC[C@@]21CO1` returned an IC50 in data set [1] of 105 nM. For the same compound, the Ratio stood at 3.11 in [2], 21.9 in [3], 33.7 in data set [4] and 0.22 in data set [5].
The matching figures for `C[C@@]12CC[C@H](O)C[C@H]1CCC1C2CC[C@]2(C)C1CC[C@]21CO1` (single isomer, unassigned): 467 nM, 2.62, 15.9, 26.3 and 0.1.
As to `CC(=O)[C@H]1CC[C@H]2[C@@H]3CC[C@H]4C[C@H](O)CC[C@]4(C)[C@H]3CC[C@]12C` [BREXANOLONE], the IC50 in data set [1] is 74 nM. The Ratio in [2] worked out at 1.26; in [3], 3.89; in data set [4] it was 9.65; in [5], 0.37. For the same compound, the outcome in [8] and in data set [9] was inactive.
Regarding `C[C@]12CC[C@@H](O)C[C@@H]1CC[C@@H]1[C@@H]2CC[C@]2(C)C(=O)CC[C@@H]12` [ANDROSTERONE], the 50% inhibitory concentration (IC50) in data set [1] came out at 410 nM. The Ratio came to 0.97 in [2], 1.41 in data set [3], 5.44 in data set [4] and 0.02 in data set [5]. Besides, the outcome in data set [11] was inactive.
